# Test results: ChEMBL document CHEMBL1155242, “Radiolabeled 5-iodo-3'-O-(17beta-succinyl-5alpha-androstan-3-one)-2'-deoxyuridine and its 5'-monophosphate for imaging and therapy of androgen receptor-positive cancers: synthesis and biological evaluation” (J Med Chem, 2009); call rule not given here
# Columns and labels:
# LNCaP [1] = assay: Cytotoxicity against human LNCAP cells expressing androgen receptor assessed as drug level required to reduce viable cell count to 37% after 48 hrs; format: functional
# Procedure, shortened: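 LNCaP human prostate cancer cells were grown for 48 h with the 125I-labelled compound in the medium, and cell survival was then determined. D37 was expressed as the extracellular concentration in μCi/mL.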
# Blood [2] = assay: Biodistribution in blood of athymic NCr mouse xenografted with human OVCAR-3 cells assessed per gram of tissue at 0.25 mCi, ip administered 31 days after tumor implantation as single bolus dose measured 55 days after implantation by gamma counting in presence of SHBG; format: ADME, organism-based; conditions: in vivo
# Procedure, shortened: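 Mice given one ip bolus of 0.25 mCi co-injected with SHBG; blood, tumor cells, solid tumors and normal tissues taken at necropsy and counted; %ID/g decay-corrected.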
# OVCAR-3 [3] = assay: Antitumor activity against human OVCAR-3 cells xenografted in athymic NCr mouse assessed as solid tumor weight in peritoneum at 0.25 mCi, ip administered 31 days after tumor implantation as single bolus dose measured 55 days after implantation by gamma counting in presence of SHBG (Rvb= 1.9 +/- 0.8 g); format: functional
# [4] = Biodistribution in uterus of athymic NCr mouse xenografted with human OVCAR-3 cells assessed per gram of tissue at an average 39.5 uCi/dose, ip administered 9 days after tumor implantation as six fractionated doses every 4 days measured after 2 weeks of last dose by gamma counting; format: ADME, organism-based; conditions: in vivo, 336 h
# Procedure, shortened: (§1)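 OVCAR-3-bearing and healthy athymic mice given fractionated ip doses on the six-dose every-4-days schedule; tissues, tumor and lavaged cells γ-counted at necropsy, %ID/g; DNA-bound 125I in cells measured as cpm/cell.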
# [5] = Stability in mouse serum assessed as intact compound remaining at 20 uCi after 40 mins by size-exclusion HPLC analysis; format: ADME, cell-free; conditions: read-out: Stability
# Procedure, shortened: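 The compound was incubated in mouse serum, which lacks circulating SHBG. Aliquots were analysed on size-exclusion HPLC (TSK3000; phosphate/Na2SO4 buffer, pH 6.8, then an acetonitrile gradient). Extracts were analysed by C18 reversed-phase HPLC to measure intact compound remaining over time.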
# Blood [6] = assay: Biodistribution in blood of athymic NCr mouse xenografted with human OVCAR-3 cells assessed per gram of tissue at an average 39.5 uCi/dose, ip administered 9 days after tumor implantation as six fractionated doses every 4 days measured after 2 weeks of last dose by gamma counting; format: ADME, organism-based; conditions: in vivo, 336 h; procedure, shortened: as §1
# OVCAR-3 [7] = assay: Cytotoxicity against human OVCAR-3 cells expressing androgen receptor assessed as cell survival at 3 uCi/mL after 48 hrs; format: functional
# Procedure, shortened: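 NIH:OVCAR-3 cells were grown for 48 h with the 125I-labelled compound, and survival was plotted against the extracellular concentration in μCi/mL.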
# Albumin = Albumin (Mus musculus, UniProt P07724); assay: Binding affinity to mouse serum albumin at 10 to 20 uCi/mL after 60 mins by size-exclusion HPLC analysis; format: ADME; conditions: isolated protein, 1 h
# Sequence of Albumin (P07724 whole entry): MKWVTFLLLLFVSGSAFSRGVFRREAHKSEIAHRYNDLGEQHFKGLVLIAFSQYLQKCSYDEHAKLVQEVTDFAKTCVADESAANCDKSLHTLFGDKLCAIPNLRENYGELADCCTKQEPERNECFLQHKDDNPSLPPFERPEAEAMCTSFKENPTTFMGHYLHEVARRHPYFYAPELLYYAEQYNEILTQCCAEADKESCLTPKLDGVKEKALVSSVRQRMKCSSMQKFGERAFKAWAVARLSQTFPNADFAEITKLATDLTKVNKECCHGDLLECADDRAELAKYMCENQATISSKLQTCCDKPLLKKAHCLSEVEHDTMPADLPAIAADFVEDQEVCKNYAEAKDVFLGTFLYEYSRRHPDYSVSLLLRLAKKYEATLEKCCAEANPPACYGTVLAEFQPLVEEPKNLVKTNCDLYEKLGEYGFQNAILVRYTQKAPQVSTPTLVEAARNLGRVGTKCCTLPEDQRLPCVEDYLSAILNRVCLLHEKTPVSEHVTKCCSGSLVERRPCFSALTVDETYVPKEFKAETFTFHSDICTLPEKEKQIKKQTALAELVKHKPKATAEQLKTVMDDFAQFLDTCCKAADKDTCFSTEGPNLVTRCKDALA
# Procedure, shortened: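 Radioiodinated compound incubated 60 min with human, rabbit or mouse serum, or with purified human SHBG. Aliquots analysed on a TSK3000 size-exclusion column: 0.1 M potassium phosphate/0.1 M Na2SO4 (1:1, pH 6.8) for 20 min, then 0–40% CH3CN over 20 min, held 30 min, 0.7 mL/min. Protein-bound versus free radioactivity read from the peaks.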
# [8] = Ratio of drug level in tumor to uterus in athymic NCr mouse xenografted with human OVCAR-3 cells at 180 uCi, ip administered 9 days after tumor implantation as six fractionated doses every 4 days measured after 48 hrs by gamma counting; format: ADME, organism-based; conditions: in vivo
# [9] = Ratio of drug level in tumor to kidney in athymic NCr mouse xenografted with human OVCAR-3 cells at 180 uCi, ip administered 9 days after tumor implantation as six fractionated doses every 4 days measured after 48 hrs by gamma counting; format: ADME, organism-based; conditions: in vivo
# [10] = Biodistribution in peritoneum of athymic NCr mouse xenografted with human OVCAR-3 cells at 1.12 uCi, ip after 1.5 hrs by gamma counting; format: ADME, organism-based; conditions: in vivo
# [11] = Ratio of drug level in tumor to uterus in athymic NCr mouse xenografted with human OVCAR-3 cells at 180 uCi, ip administered 9 days after tumor implantation as six fractionated doses every 4 days measured after 72 hrs by gamma counting; format: ADME, organism-based; conditions: in vivo
# LNCaP [12] = assay: Cellular uptake in proliferating human LNCAP cells expressing androgen receptor assessed as [125I]UdR retention per cell at 1 to 4 uCi/mL after 24 hrs by gamma counting; format: ADME, cell-based
# Procedure, shortened: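 Proliferating LNCaP monolayers exposed 24 h to a range of radioligand concentrations; whole-cell uptake measured.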
# LNCaP [13] = assay: Cellular uptake in single-cell suspension of nonproliferating human LNCAP cells expressing androgen receptor at 0.03 uCi/mL up to 2 hrs by gamma counting; format: ADME, cell-based; conditions: TDE = time-dependent effect
# Procedure, shortened: (§2)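 Low-passage LNCaP held as single-cell suspension (non-proliferating) in RPMI-1640 with radioligand at 0.03 or 0.37 μCi/mL; whole-cell and nuclear radioactivity measured over time.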
# LNCaP [14] = assay: Cellular uptake in single-cell suspension of nonproliferating human LNCAP cells expressing androgen receptor assessed as increase in cellular retention at 0.37 uCi/mL after 5 to 16 hrs by gamma counting; format: ADME, cell-based; procedure, shortened: as §2
# [15] = Ratio of drug level in tumor to liver in athymic NCr mouse xenografted with human OVCAR-3 cells at 180 uCi, ip administered 9 days after tumor implantation as six fractionated doses every 4 days measured after 72 hrs by gamma counting; format: ADME, organism-based; conditions: in vivo
# [16] = biological target: T1, Sex hormone-binding globulin (Oryctolagus cuniculus, UniProt P15196); assay: Binding affinity to rabbit sex hormone binding globulin at 10 to 20 uCi/mL after 60 mins by size-exclusion HPLC analysis; format: ADME; conditions: 1 h
# T1 sequence (P15196 whole entry): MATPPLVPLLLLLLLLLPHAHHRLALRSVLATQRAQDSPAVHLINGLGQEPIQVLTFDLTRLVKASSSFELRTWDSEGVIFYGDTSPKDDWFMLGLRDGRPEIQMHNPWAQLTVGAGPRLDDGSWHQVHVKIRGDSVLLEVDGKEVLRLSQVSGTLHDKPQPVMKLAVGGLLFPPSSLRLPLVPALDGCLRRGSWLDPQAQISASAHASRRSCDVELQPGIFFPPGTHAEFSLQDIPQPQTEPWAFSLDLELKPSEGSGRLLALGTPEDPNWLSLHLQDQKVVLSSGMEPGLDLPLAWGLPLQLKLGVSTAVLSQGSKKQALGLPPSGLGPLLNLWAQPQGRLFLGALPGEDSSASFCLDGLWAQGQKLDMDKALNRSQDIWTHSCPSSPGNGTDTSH
# Procedure, shortened: (§3)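 Radioligand incubated 60 min in rabbit serum; size-exclusion HPLC as for SHBG binding (phosphate/Na2SO4 pH 6.8, then CH3CN gradient) for SHBG-bound peak, with extracts run on C18 for intact compound.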
# [17] = biological target: T1, Sex hormone-binding globulin; assay: Binding affinity to rabbit sex hormone binding globulin assessed as intact compound remaining at 10 to 20 uCi/mL after 60 mins by size-exclusion HPLC analysis; format: ADME; conditions: read-out: Stability; procedure, shortened: as §3
# [18] = Ratio of drug level in tumor to liver in athymic NCr mouse xenografted with human OVCAR-3 cells at 180 uCi, ip administered 9 days after tumor implantation as six fractionated doses every 4 days measured after 1.5 hrs by gamma counting; format: ADME, organism-based; conditions: in vivo
# [19] = Ratio of drug level in tumor to spleen in athymic NCr mouse xenografted with human OVCAR-3 cells at 180 uCi, ip administered 9 days after tumor implantation as six fractionated doses every 4 days measured after 1.5 hrs by gamma counting; format: ADME, organism-based; conditions: in vivo
# Mus musculus = assay: Toxicity in ip dosed athymic NCr mouse assessed as change in body weight measured after 21 days; format: organism-based; conditions: in vivo, 504 h
smiles,measurement,setting,value
C[C@]12CCC(=O)C[C@@H]1CC[C@@H]1[C@@H]2CC[C@]2(C)[C@@H](OC(=O)CCC(=O)O[C@H]3C[C@H](n4cc([125I])c(=O)[nH]c4=O)O[C@@H]3COP(=O)(O)O)CC[C@@H]12,Activity,LNCaP [1],1.7 uCi/ml
same,Drug uptake,Blood [2],0.057 %ID
same,Activity,OVCAR-3 [3],1.2 g
same,Drug uptake,[4],0.027 %ID
same,"remaining at 40 min, 20 uCi",[5],60%
same,Drug uptake,Blood [6],0.003 %ID
C[C@]12CCC(=O)C[C@@H]1CC[C@@H]1[C@@H]2CC[C@]2(C)[C@@H](OC(=O)CCC(=O)O[C@H]3C[C@H](n4cc([125I])c(=O)[nH]c4=O)O[C@@H]3CO)CC[C@@H]12,Survival,OVCAR-3 [7],50%
same,Activity,Albumin,Not Active
same,Ratio,[8],16.6
same,Ratio,[9],61.8
same,Drug uptake,[10],29%
same,Ratio,[11],7.4
same,Bmax,LNCaP [12],1.4 ×10⁻⁶ pmol
same,Drug uptake,LNCaP [13],tde
same,fold change (FC),LNCaP [14],10
same,Ratio,[15],21.8
same,Activity,[16],Active
same,remaining at 1 h,[17],> 84%
same,Ratio,[18],1.4
same,Ratio,[19],1
same,Activity,Mus musculus,Non-toxic
